Source: the EternaBench riboswitch data

Test system: MS2 coat protein
Experiment: apparent Kd, MS2 coat protein; higher = weaker binding; RNA-MaP array; FMN 200 µM where present
How it was run: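 Green signal was scaled to red-channel RNA signal and control-cluster median Fmax, and the apparent Kd was taken as the median of filtered per-cluster binding-curve fits. The binding series used SNAP-549-labelled MS2 coat protein from 0.7 or 1.5 nM, doubling to 3 µM, on designs transcribed by stalled E. coli RNA polymerase on Illumina sequencing-chip clusters. Each series ran without and then with constant ligand in 100 mM Tris-HCl pH 7.5, 80 mM KCl, 4 mM MgCl2, BSA, DTT, yeast tRNA and Tween-20.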

[1] = designed as: OFF switch for flavin mononucleotide, no ligand
[2] = ligand present: flavin mononucleotide, designed as: OFF switch for flavin mononucleotide
[3] = designed as: ON switch for flavin mononucleotide, no ligand
[4] = ligand present: flavin mononucleotide, designed as: ON switch for flavin mononucleotide

Sequence	apparent Kd [1]	apparent Kd [2]	apparent Kd [3]	apparent Kd [4]
GUUGGCUGAGGAUAUGCUUGCAUGCUUUUGUGUUGCGGGUGACAUGAGGAUCACCCAUGUAGAAGGUGGUCGGC	1040 nM	817 nM	–	–
GUCAUUAAACAGAAGGUGUAGUACAUGAGGAUCACCCAUGUAUAACUAACUAAAUUUGUAAUUAACAAGGAUAUGUACUAAUCG	–	–	6.58 nM	6.63 nM
CGCAACUUUUCUCAUGUAAACAUGAGGAUCACCCAUGUAAUGAGAAGGAGGAGAAAGAGAGAAUCCUAGGAUAUCAGAGUUGCG	6.29 nM	6.53 nM	–	–
CGGGCGCCGAAGGGCGAAAGCCCACAUGAGGAUCACCCAUGUAGAAGGAGGGAAGAAACCAAAACCUAGGAUAUACAGGCGCCA	8.43 nM	10.5 nM	–	–
GGGAAGGGCGGAGGAUAUCGACAUGAGGAUCACCCAUGUAUCACCCAUGUAUGAGAAGGUUGGAAGGAUUAAAACGUGAGGGUC	57.6 nM	44.3 nM	–	–
GGAUAGGACAGAGGAUAUACGUGCUAGAGAUACUAGCAAAAUUUCCUCACAUGAGGAUCACCCAUGUAGAAGGCUGUACUAUCG	15.2 nM	202 nM	–	–
AUAUAACAUGAGGAUCACCCAUGUCAACAAAGUCGAGGAUAUGGGCAAAUAAAAUAAGAACCAGAAGGCGAAUAAU	–	–	291 nM	51.9 nM
AUAUUGUGAGGAUAUCAGGUGUGCUAGCGUACUGGUACAUCUGAGAAGGCACAUGAGGAUCACCCAUGUUUCUU	15.6 nM	39.6 nM	–	–
CUAUGAGCGAUAGGAUAUACUGAGAUUGAGUGGGUAGAAGGAUCGAUAGUGUAGAAGACAUGAGGAUCACCCAUGUUAUGGGUU	–	–	726 nM	501 nM
ACCUUACAUGAGGAUCACCCAUGUCAGGAUAUCUCGGGCGACCGAGGGCCGGCCGCCCAGAGAAGGGACGAGGA	12.5 nM	13.9 nM	–	–
UAAAUUUUGUAAGGAUAUACACGAGAUUCAAGUGUAGAAGGUACUUACAUGAGGAUCACCCAUGUAUACAUGGAUACUAGAUAU	–	–	209 nM	103 nM
GUUACACAUGAGGAUCACCCAUGUAAGGAUAUGCUGCGGUCGCGAAAACGUGACUGCAGCAGAAGGUACACAUG	119 nM	121 nM	–	–
GCAGAACAUGAGGAUCACCCAUGUCUCUAAUAUCGAGGAUAUGGGCACGGUAUAUCCGAACCAGAAGGCGAACUGC	–	–	272 nM	60 nM
CAGGGUCGUAUUCAGCCCGUCCACAUGAGGAUCACCCAUGUCAAGGAUAUAGCUUAAAAUACAAACUAGAAGGUGACGCUGGGU	21.7 nM	83.8 nM	–	–
ACUUGUAAGCAGAAGGCAGUCAUAGUAUUCGUCAUGUAGACAUGAGGAUCACCCAUGUAUAGUACUGAGGAUAUGCUUCGAUAG	19.3 nM	21.7 nM	–	–
UCAUCAGCGGGCGGGUCGGUUGGACAUGAGGAUCACCCAUGUAGAAGGACCGGUGGACUCCGCCGGUAGGAUAUACAUUUGGUG	32.1 nM	18.9 nM	–	–
GACUAGUAAGGAUAUCAAGUUCUCCACAUGAGGAUCACCCAUGUCGAUAACCUCUGACAAUGAGAAGGUGCUGACU	35.1 nM	31.9 nM	–	–
GCCUGCUGGCAAGGAUAUUCUGUGCGGUUCCGGCUCGUGUCUGUUACAUGAGGAUCACCCAUGUGGGAGAAGGUGUCUGUGGCC	6.21 nM	5.88 nM	–	–
UCGUACAUUCGAGGAUAUCGGUGAUAAAUAAUACGAGAAGGCGAUUGUGGGAAUAACGCCUUAGACAUGAGGAUCACCCAUGUA	–	–	72.4 nM	62.6 nM
AUAUUGUGAGGAUAUGAACUUAGUAUCGAAAGAUACUAUGUUCAGAAGGCACAUGAGGAUCACCCAUGUUUCUC	81.7 nM	569 nM	–	–
AGAAACCGAGGAUAUACAUGAGGAUCACCCAUGUCAAGCGGCAUCUACCGAACCUUCUGUAGAAGGCGGAAAAC	19.9 nM	22.9 nM	–	–
UGCACAUGAGGAUCACCCAUGUAUUGUUCGGUUAAUAGAAGUGAGGAUAUGCAUAAAAUAAGGUAGCAGAAGGCACAGGAUUCA	–	–	23.9 nM	25.4 nM
UGGAUGUAGGAGAAGGAGGACUUCAUGAGGAUCACCCAUGUGUUAGUACUUAGGAUAUUUGACAACAUGAGGAUCACCCAUGUG	–	–	105 nM	96.4 nM
UUUAUUAGUUAGAAGGCUUGAUGAAUUACAAUAGACAUGAGGAUCACCCAUGUGUAUUCAUGUCAAGAGGAUAUAGUCAUAUAU	–	–	13.7 nM	6.54 nM
UGUUGUAUUACAGGAUAUCUAGUAUUUUUAUUGAGAGAAGGGUAUUCACAUGAGGAUCACCCAUGUAUAUACGAGGAAGUUGUG	–	–	50.5 nM	49 nM
UUAUUUAUACAAGGAUAUCAAUUAUAUACACAUCCUACAUGAGGAUCACCCAUGUUUUAUUUUUUUGAGAAGGUGUAUUGUGGG	–	–	92.3 nM	109 nM
AUCUAAGAAUUAAUUGUGACAGUGAGAAGGCUAUAGUAUGUGACCGACAUGAGGAUCACCCAUGUAGAGGAUAUCACUUGCUAC	71.8 nM	335 nM	–	–
UUAUAAAAUAUAGGAUAUGGAAACAUGAGGAUCACCCAUGUAUGAUAAGAUAAAUUAUGAUAUAGCCAGAAGGAUACAAUUUUU	–	–	37.3 nM	35 nM

Sequence	apparent Kd [1]	apparent Kd [2]	apparent Kd [3]	apparent Kd [4]
GUUGUGCGAGGAUAUAUGUGAGGUUUGCCUCAACAGGUAAUACAUGAGGAUCACCCAUGUAGAAGGCGCAUGAG	102 nM	589 nM	–	–
UCCACUGCUGAGAAGGGAUCCGUGUGGUUCGAAUCAGGAUAUCGAUACAGUGCAGCAUGAGGACAUGAGGAUCACCCAUGUAUU	–	–	16 nM	13 nM
AGCUAGUCAGGAUAUGCGAACAUGUCAAAAGACGUGAAGGGACAUGAGGAUCACCCAUGUAGAAGGGACUAGCA	31.8 nM	35.9 nM	–	–
UCUAUCAGAGGAUAUACAUGAGGAUCACCCAUGUCAGUCGAACGGGAUGGAAGGUUAGGUAGAAGGUUGUAGAU	39.8 nM	41.2 nM	–	–
CGCACUGAUAGAGGAUAUGUUGUACAUGAGGAUCACCCAUGUGUUUUUGUAUCAAUAUUAGUGAAACAGAAGGCUAUUAGUGCG	5.65 nM	4.65 nM	–	–
AAAAUCUAUACAGGAUAUCCAUACGCUGCAUACGGAGAAGGGUAACAAUCAUGAGGACAUGAGGAUCACCCAUGUUGUGACCAU	–	–	232 nM	76.1 nM
UUACUUGUGCAGAAGGGCAUUGAUUUAGGUUUUUAGGUUGAUCAGAUAUGCAGGAUAUGCUAUACAUGAGGAUCACCCAUGUUC	–	–	112 nM	8.99 nM
GUUAUAUUUAGUUCAUACUAUAUGAUAGAAGGUGAAAUAUAGACAUGAGGAUCACCCAUGUAAUUCAAGGAUAUGUAGUUACUC	–	–	29.9 nM	21.5 nM
UACAUGAGGAUCACCCAUGUUUUGUCGUGUAUGGUAUUUAUCUAGGAUAUCAUUUUAGUUAGUUAUGAGAAGGAGAAUAUUAAU	32.2 nM	31.6 nM	–	–
AAGUAGAACGUAGGAUAUCAAUGAGGAUCACCCUGAGAAGGACGUGAGGACAUGAGGAUCACCCAUGUGGAUCACCCAUGUCAU	157 nM	132 nM	–	–
CGCACUGAUAGAGGAUAUGUUUUACAUGAGGAUCACCCAUGUGUACAAGGAUCAAUAUAUUAGUAACAGAAGGCUAUUUGUGCG	21.7 nM	19.1 nM	–	–
CCGAAUAAGCAGGAUAUCGUAUCGGAAACGAUACGAGAAGGGCUAACAUGAGGAUCACCCAUGUUCCUUAACGG	22.1 nM	23.5 nM	–	–
GAUGGAAUAGUCAGGAUAUAAACGUCAGGAUAUGUUUAGAAGGGACAUGAGGAUCACCCAUGUUAAGAUAUGGU	29.9 nM	87.6 nM	–	–
GUCAUGUUAGGAUAUCUGGCAUGUGACUUCGGUCACUGUCCAGAGAAGGAACAUGAGGAUCACCCAUGUUGGAC	75.1 nM	57.1 nM	–	–
AGACCCAUGACAUGAGAUGACAUGAGGAUCACCCAUGUUUACGAGGAUAUGUUGAUGAAACAUCAACAGAAGGUGUAAUGGGCU	21.2 nM	28.9 nM	–	–
CUUCGACAUGAGGAUCACCCAUGUCAGGAUAUUGUGUAUCGGGUUUUUUACGGAAAGGCGAGAAGGGAUGUGUG	27.6 nM	22.3 nM	–	–
GUAAAUCAUGUAGGAUAUGCAUGGCGAAGCUACGCAGAAGGACAUGAGGAUCACCCAUGUUCUAGCGUCUGAGUUCAGAUGCAA	19.3 nM	45.9 nM	–	–
ACGGUGGUCACAGGAUAUCCGGCGCGCGUGCCUGGAGAAGGGUGACUCAGAACCACAUGAGGAUCACCCAUGUGCCUUGCCGUA	–	–	169 nM	49.2 nM
AAAACGUGAGGAUAUCCAAUAUAUGACAUGAGGAUCACCCAUGUUUCCACUCGUACCUCCGGAGAAGGCACAAUUU	51.2 nM	41.7 nM	–	–
CGUGCGUCGACAGGAUAUACAGAUUGGCUCCGGUACAUGAGGAUCACCCAUGUAGAAGGGUCACGCACGGUUAGUUCGUUAUUA	8.88 nM	40.9 nM	–	–
AGUCAUACAGGAUAUACAUGAGGAUCACCCAUGUAAAUCCUAAAAAGAAAAACCUCUUGUAGAAGGGUAUGACA	14.3 nM	16.3 nM	–	–
UGGUACUAGGGAGGAUAUGGGAAGAUACAUGAGGAUCACCCAUGUUUAAGAAUGCCGAGAGGCAACUAGAAGGCCCUAGUACGU	–	–	434 nM	19.6 nM
UUAUGUUUUGUAGGAUAUCAUUAGUUUUGUAUUUUAAUUGUAAUUUAGAUAUGAGAAGGACAUUUACAUGAGGAUCACCCAUGU	20.3 nM	14.2 nM	–	–
GCAGGAUAAGUGAGGAUAUACCUAUGGAUACAUAGGUAGAAGGUACAUGAGGAUCACCCAUGUUCCUUACCUGC	11.9 nM	13.4 nM	–	–
UGUGCUGAAGGAUAUGCGUAAUCUCGGUGACGAGUAGAUCUACAUGAGGAUCACCCAUGUAGAAGGUCAGUACU	17.8 nM	18.9 nM	–	–
AAUGCCAAUGAAGGAUAUACAAACAUGAGGAUCACCCAUGUGUCUUUCGUGUAAGUGGAAUUCGCGUAGAAGGUCAUUGACAUA	38.3 nM	22.3 nM	–	–
UUACUUUUACAGAAGGUUUAAUAAUAUAUAAAAGAAGGAUAUGUAACAUGAGGAUCACCCAUGUUUCACCCAUAUGAGGAUCAU	7.18 nM	6.98 nM	–	–
